ChEMBL document CHEMBL4725467, “Antiferroptotic Activity of Phenothiazine Analogues: A Novel Therapeutic Strategy for Oxidative Stress Related Disease” (ACS Med Chem Lett, 2020)
The source made the active and inactive calls. No cut-off for these calls is given here.

How the values were obtained:
[1] = Inhibition of erastin-induced cell death in FRDA patient-derived fibroblast assessed as depletion of cellular ATP incubated for 12 hrs followed by erastin stimulation and measured after by luciferase-linked ATPase enzymatic assay; format: functional, tissue-based; conditions: Homo sapiens
Procedure, shortened: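 Primary FRDA patient fibroblasts treated with compound, then challenged with erastin (cystine-glutamate exchange inhibitor, GSH depletion). Cell death read as depletion of cellular ATP by a luciferase-linked kit assay.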

Lymphocyte [2] = test: Cytotoxicity against FRDA patient-derived lymphocyte at 2.5 uM incubated for 24 to 48 hrs by flow cytometry analysis; format: cell-based; conditions: human, time 24-48 hrs
Procedure, shortened: (§1)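 FRDA lymphocytes kept 24 h in glucose-free medium with galactose to force reliance on mitochondrial ATP. Viability by flow cytometry with dual staining, calcein-AM for live and ethidium homodimer-1 for dead cells. Percent live cells taken from a two-dimensional color density dot plot. Duplicates run in two independent experiments.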

Lymphocyte [3] = test: Induction of ATP production in FRDA patient-derived lymphocyte at 0.1 uM incubated for 24 hrs by luciferase-linked ATPase enzymatic assay; format: functional, tissue-based; conditions: Homo sapiens
Procedure, shortened: (§2)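 Total cellular ATP in cultured FRDA lymphocytes after 24 h with compound in glucose-free medium with 25 mM galactose, to force OXPHOS dependence. Tested range 100 nM–2.5 μM. Expressed as percent of total ATP relative to untreated control.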

Lymphocyte [4] = test: Induction of mitochondria membrane potential depolarization in FRDA patient-derived lymphocyte at 2.5 uM incubated for 16 hrs by JC-1 probe based flow cytometry analysis; format: functional; conditions: Homo sapiens
Procedure, shortened: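 Mitochondrial inner membrane potential in FRDA lymphocytes measured by flow cytometry with the ratiometric probe JC-1. Percent of cells with intact Δψm taken from a two-dimensional color density dot plot. Duplicates run in two independent runs.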

Lymphocyte [5] = test: Anti-ferroptotic activity in FRDA patient-derived Lymphocyte assessed as reduction in RSL3-induced lipid peroxidation incubated for overnight followed by RSL3 stimulation and measured after 90 mins by FACS analysis; format: functional, cell-based; conditions: Homo sapiens, 1.5 h
Procedure, shortened: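 FRDA patient lymphocytes pretreated with a range of concentrations, then challenged with RSL3 (GPX4 inhibitor) at 2 μM; lipid peroxidation read with the C11-BODIPY581/591 fluorescent probe. EC50 taken from dose–response curves by nonlinear regression fit.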

Lymphocyte [6] = test: Induction of ATP production in FRDA patient-derived lymphocyte incubated for 24 hrs by luciferase-linked ATPase enzymatic assay; format: functional, tissue-based; conditions: Homo sapiens, dose microM 0.25-2.5, time 24.0 hrs; procedure, shortened: as §2
HepG2 = test: Inhibition of ferroptosis in human HepG2 cells assessed as increase in pAMPK/AMPK ratio at 1 uM incubated for 24 hrs by Western blot analysis; format: functional, cell-based
Procedure, shortened: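 HepG2 cells treated with or without compound. AMPK, p-AMPK and β-actin (loading control) detected by Western blot and quantified as p-AMPK/AMPK ratio. Triplicate experiments, mean ± SEM.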

Lymphocyte [7] = test: Induction of ATP production in FRDA patient-derived lymphocyte at 2.5 uM incubated for 24 hrs by luciferase-linked ATPase enzymatic assay; format: functional, tissue-based; conditions: Homo sapiens; procedure, shortened: as §2
Lymphocyte [8] = test: Cytotoxicity against FRDA patient-derived lymphocyte at 0.25 to 2.5 uM incubated for 24 to 48 hrs by flow cytometry analysis; format: cell-based; conditions: human, dose 0.25-2.5 µM, time 24-48 hrs; procedure, shortened: as §1
Lymphocyte [9] = test: Induction of ATP production in FRDA patient-derived lymphocyte at 0.1 to 0.5 uM incubated for 24 hrs by luciferase-linked ATPase enzymatic assay; format: functional, tissue-based; conditions: Homo sapiens, dose microM 0.1-0.5, time 24.0 hrs; procedure, shortened: as §2
Lymphocyte [10] = test: Induction of ATP production in FRDA patient-derived lymphocyte at 0.1 to 2.5 uM incubated for 24 hrs by luciferase-linked ATPase enzymatic assay; format: functional, tissue-based; conditions: Homo sapiens, dose microM 0.1-2.5, time 24.0 hrs; procedure, shortened: as §2
Lymphocyte [11] = test: Induction of ATP production in FRDA patient-derived lymphocyte at 0.1 and 0.25 uM incubated for 24 hrs by luciferase-linked ATPase enzymatic assay; format: functional, tissue-based; conditions: Homo sapiens, dose microM 0.1-0.25, time 24.0 hrs; procedure, shortened: as §2

CCCCCCCCc1cc2nc3ccc(N(C)C)cc3sc-2cc1=O
EC50 [1]: 0.015 µM | Activity (Lymphocyte [2]): Toxic | Activity (Lymphocyte [3]): Active | Activity (Lymphocyte [4]): Active | EC50 (Lymphocyte [5]): 0.014 µM

CN(C)c1ccc2nc3ccc(N(C)C)cc3[s+]c2c1.[Cl-] [METHYLENE BLUE ANHYDROUS]
EC50 [1]: 0.043 µM | Activity (Lymphocyte [2]): Toxic | EC50 (Lymphocyte [5]): 0.088 µM

CN(C)c1ccc2nc3ccc(=[N+](C)C)cc-3sc2c1
Activity (Lymphocyte [6]): inactive | pAMPK/AMPK ratio increase (active/not active) (HepG2): inactive | Activity (Lymphocyte [3]): Active | Activity (Lymphocyte [4]): Active

CCCCCCCCCCCCc1cc2nc3ccc(N(C)C)cc3sc-2cc1=O
Activity (Lymphocyte [7]): inactive | EC50 [1]: 0.015 µM | Activity (Lymphocyte [4]): Active | EC50 (Lymphocyte [5]): 0.016 µM | Activity (Lymphocyte [8]): Non-Toxic | Activity (Lymphocyte [9]): Active

CCCCCCCCc1cc2nc3ccc(N(C)C)cc3sc-2cc1=[N+](C)C.[I-]
EC50 [1]: 0.039 µM | Activity (Lymphocyte [2]): Toxic | Activity (Lymphocyte [4]): Active | EC50 (Lymphocyte [5]): 0.076 µM | Activity (Lymphocyte [10]): inactive

Clc1cccc(CNC2=Nc3ccccc3NC23CCNCC3)c1
EC50 [1]: 0.022 µM | EC50 (Lymphocyte [5]): 0.022 µM

CCCCCCCCCCc1cc2nc3ccc(N(C)C)cc3sc-2cc1=O
EC50 [1]: 0.01 µM | pAMPK/AMPK ratio increase (active/not active) (HepG2): Active | Activity (Lymphocyte [2]): Toxic | Activity (Lymphocyte [3]): Active | Activity (Lymphocyte [4]): Active | EC50 (Lymphocyte [5]): 0.009 µM

CCCCCCCCCCc1cc2nc3ccc(N(C)C)cc3sc-2cc1=[N+](C)C.[I-]
EC50 [1]: 0.029 µM | pAMPK/AMPK ratio increase (active/not active) (HepG2): Active | Activity (Lymphocyte [2]): Toxic | Activity (Lymphocyte [4]): Active | EC50 (Lymphocyte [5]): 0.038 µM | Activity (Lymphocyte [10]): inactive

CCCCCCCCCCCCc1cc2nc3ccc(N(C)C)cc3sc-2cc1=[N+](C)C.[I-]
EC50 [1]: 0.035 µM | Activity (Lymphocyte [2]): Toxic | Activity (Lymphocyte [4]): Active | EC50 (Lymphocyte [5]): 0.054 µM

CCCCCCCCCCCCCCCCc1cc2nc3ccc(N(C)C)cc3sc-2cc1=[N+](C)C.[I-]
Activity (Lymphocyte [11]): Active | Activity (Lymphocyte [7]): inactive | EC50 [1]: 0.055 µM | EC50 (Lymphocyte [5]): 0.07 µM | Activity (Lymphocyte [8]): Non-Toxic

CCCCCCCCCc1cc2nc3ccc(N(C)C)cc3sc-2cc1=[N+](C)C.[I-]
EC50 [1]: 0.037 µM | Activity (Lymphocyte [2]): Toxic | Activity (Lymphocyte [4]): Active | EC50 (Lymphocyte [5]): 0.053 µM | Activity (Lymphocyte [10]): inactive

CCOC(=O)c1ccc(NC2CCCCC2)c(N)c1
EC50 [1]: 0.033 µM | EC50 (Lymphocyte [5]): 0.048 µM

CC(=O)N1c2ccc(N(C)C)cc2Sc2cc(N(C)C)ccc21
EC50 (Lymphocyte [5]): > 2.5 µM

Cc1c(C)c2c(c(C)c1O)CC[C@@](C)(CCC[C@H](C)CCC[C@H](C)CCCC(C)C)O2 [ALPHA-TOCOPHEROL]
EC50 [1]: > 0.5 µM | EC50 (Lymphocyte [5]): > 0.5 µM

CCCCCCCCCc1cc2nc3ccc(N(C)C)cc3sc-2cc1=O
EC50 [1]: 0.011 µM | Activity (Lymphocyte [2]): Toxic | Activity (Lymphocyte [3]): Active | Activity (Lymphocyte [4]): Active | EC50 (Lymphocyte [5]): 0.012 µM

CN(C)c1ccc2nc3ccc(=O)cc-3sc2c1
EC50 [1]: 0.027 µM | pAMPK/AMPK ratio increase (active/not active) (HepG2): Active | Activity (Lymphocyte [4]): Active | EC50 (Lymphocyte [5]): 0.026 µM

CCCCCCCCCCCCCCCCc1cc2nc3ccc(N(C)C)cc3sc-2cc1=O
Activity (Lymphocyte [7]): inactive | EC50 [1]: 0.022 µM | EC50 (Lymphocyte [5]): 0.025 µM | Activity (Lymphocyte [8]): Non-Toxic | Activity (Lymphocyte [9]): Active
